# Test results reported in ChEMBL document CHEMBL1146360, “Benzoic acid and pyridine derivatives as inhibitors of Trypanosoma cruzi trans-sialidase” (Bioorg Med Chem, 2007).
# Experiments:
# [1] = Inhibition of Trypanosoma cruzi recombinant Trans-sialidase; settings: read-out: I50
# In short: (§1)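 Recombinant His-tagged TcTS was expressed in E. coli with IPTG induction at 18 °C, then purified by metal-affinity and anion-exchange chromatography. Enzyme (0.33 mg/mL stock) and inhibitor were preincubated 10 min at 25 °C in 20 mM Tris-HCl pH 7.5. The reaction was started with MuNANA (1 mM stock) and methylumbelliferone release read continuously for 10 min at 25 °C (ex 322/em 448 nm). Percentage activity is the mean of ≥3 independent runs. I50 was fitted as V=100%/{1+([I]/I50)^s}.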
# [2] = tested on: Trypanosoma cruzi; settings: at 1 mM;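 note: measured against recombinant trans-sialidase from Trypanosoma cruzi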
# [3] = tested on: Trypanosoma cruzi; assay: Apparent activation of Trypanosoma cruzi recombinant Trans-sialidase; settings: concentration not given here; in short: as §1
# [4] = tested on: Trypanosoma cruzi; assay: Inhibition of Trypanosoma cruzi recombinant Trans-sialidase at 0.5 mM; in short: as §1
# [5] = tested on: Trypanosoma cruzi; assay: Inhibition of Trypanosoma cruzi recombinant Trans-sialidase at 0.4 mM; in short: as §1
Structure (SMILES),inhibition [2],further results
Nc1cc(C(=O)O)ccc1NCc1cccnc1,–,IC50 [1]: 740 µM
Nc1cc(C(=O)O)ccc1SCc1ccccc1,–,IC50 [1]: 700 µM
NCC(=O)Nc1cc(C(=O)O)ccc1SCc1ccccc1,–,IC50 [1]: 1000 µM
CNC(=O)c1ccc(C(=O)O)cc1NC(=N)N,–,IC50 [1]: 760 µM
CC(=O)Nc1ccc(C(=O)O)nc1,22%,–
N=C(N)Nc1cc(CCN)cc(C(=O)O)c1,–,inhibition [3]: -19%
CC(=O)Nc1c(CCO)cc(C(=O)O)cc1N=C(N)N,0%,–
NC(N)=Nc1cc(C(=O)O)cc(CCO)c1N,0%,–
CC(=O)Nc1ccc(C(=O)O)cc1/C=N/O,24%,–
NC(N)=Nc1cc(C(=O)O)ccc1NC(=O)Cc1ccccc1,–,inhibition [4]: 54%
CS(=O)(=O)Nc1c(CO)cc(C(=O)O)cc1N=C(N)N,11%,–
CC(=S)Nc1ccc(C(=O)O)nc1,–,IC50 [1]: 540 µM
NC(N)=Nc1cc(C(=O)O)ccc1SCc1ccccc1,–,inhibition [5]: 43%
CC(=O)Nc1ccc(C(=O)O)cc1CO,–,IC50 [1]: 540 µM
CC(=O)Nc1cc(C(=O)O)ccc1N1CCOCC1,–,IC50 [1]: 580 µM
CS(=O)(=O)Nc1ccc(C(=O)O)nc1,25%,–
CC(=O)Nc1cnc(C(=O)O)cc1N,14%,–
C[S+]([O-])Nc1ccc(C(=O)O)cc1N=C(N)N (stereo unspecified),29%,–
Nc1cc(C(=O)O)ccc1NC(=O)Cc1ccccc1,–,IC50 [1]: 1200 µM
CC(=O)Nc1ccc(C(=O)O)nc1N,–,IC50 [1]: 440 µM
N=C(N)Nc1cc(/C=N/O)cc(C(=O)O)c1,35%,–
O=C(CN1CCOCC1)Nc1ccc(C(=O)O)cc1,0%,–
CS(=O)(=O)Nc1c(/C=N/O)cc(C(=O)O)cc1N=C(N)N,46%,–

# Now from value to compound, other results behind:
inhibition [2],Structure (SMILES),further results
0%,CC(=O)Nc1ccc(C(=O)O)cc1CC(O)CO (stereo in doubt; 32),–
17%,CS(=O)(=O)Nc1ccc(C(=O)O)cc1C(O)CN (stereo unspecified),–
17%,CC(=O)Nc1ccc(C(=O)O)cc1CC(O)CO (stereo in doubt; 31),–
0%,CC(=O)Nc1ccc(C(=O)O)cc1CC(N)=O,–
0%,CC(=O)Nc1ccc(C(=O)O)cc1,–
16%,CC(=O)Nc1ccc(C(=O)O)cc1CCO,–
25%,CC(=O)Nc1ccc(C(=O)O)cc1CCN,–
9%,NC(N)=Nc1cc(C(=O)O)ccc1NCc1ccccc1,–
